Experiments:
Rattus norvegicus [1] = test: Kidney uptake after 60 min was determined in female Fischer rats after [125I]-labeled compound complexed with bovine serum albumin was injected intravenously; assay type: functional
In short: (§1)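 Female Fischer 344 rats (fed ad libitum) under ether anaesthesia received the ¹²⁵I fatty acid in a lateral tail vein. Dose was ~3.8–4.8 μCi per rat (sp act ~125–240 mCi/mmol), given in 0.5 mL 6% bovine albumin (final ethanol 10%) after filtration. Four rats per time point were used. Tissue radioactivity is % injected dose/g, mean with range, calculated against standards of the injected solution.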

Rattus norvegicus [2] = test: Lungs uptake after 2 hr was determined in female Fischer rats after [125I]-labeled compound complexed with bovine serum albumin was injected intravenously; assay type: functional; in short: as §1
[3] = Ratio of heart to kidneys uptake after 30 min was determined in female Fischer rats after [125I]-labeled compound complexed with bovine serum albumin was injected intravenously; assay type: functional, Heart/Kidney
In short: (§2)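 Female Fischer 344 rats (food and water ad libitum) given the 125I-labelled fatty acid in 6% bovine albumin with 10% final ethanol, filtered, 0.5 mL into a lateral tail vein under ether anaesthesia. Four rats per time point. Tissue activity expressed as % injected dose/g against assayed injectate standards. Mean heart/tissue ratios were calculated from mean %ID/g values.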

Rattus norvegicus [4] = test: Liver uptake after 1 day was determined in female Fischer rats after [125I]-labeled compound complexed with bovine serum albumin was injected intravenously; assay type: functional; in short: as §1
Rattus norvegicus [5] = test: Blood uptake after 30 min was determined in female Fischer rats after [125I]-labeled compound complexed with bovine serum albumin was injected intravenously; assay type: functional; in short: as §1
Rattus norvegicus [6] = test: Heart uptake after 5 min was determined in female Fischer rats after [125I]-labeled compound complexed with bovine serum albumin was injected intravenously; assay type: functional; in short: as §1
Rattus norvegicus [7] = test: Kidney uptake after 30 min was determined in female Fischer rats after [125I]-labeled compound complexed with bovine serum albumin was injected intravenously; assay type: functional; in short: as §1
[8] = Ratio of heart to liver uptake after 30 min was determined in female Fischer rats after [125I]-labeled compound complexed with bovine serum albumin was injected intravenously; assay type: functional; in short: as §2
Rattus norvegicus [9] = test: Heart uptake after 3 day was determined in female Fischer rats after [125I]-labeled compound complexed with bovine serum albumin was injected intravenously; assay type: functional; in short: as §1
Rattus norvegicus [10] = test: Kidney uptake after 2 hr was determined in female Fischer rats after [125I]-labeled compound complexed with bovine serum albumin was injected intravenously; assay type: functional; in short: as §1
Rattus norvegicus [11] = test: Blood uptake after 3 day was determined in female Fischer rats after [125I]-labeled compound complexed with bovine serum albumin was injected intravenously; assay type: functional; in short: as §1
Rattus norvegicus [12] = test: Liver uptake after 3 day was determined in female Fischer rats after [125I]-labeled compound complexed with bovine serum albumin was injected intravenously; assay type: functional; in short: as §1
Rattus norvegicus [13] = test: Liver uptake after 60 min was determined in female Fischer rats after [125I]-labeled compound complexed with bovine serum albumin was injected intravenously; assay type: functional; in short: as §1
Rattus norvegicus [14] = test: Lungs uptake after 3 days was determined in female Fischer rats after [125I]-labeled compound complexed with bovine serum albumin was injected intravenously; assay type: functional; in short: as §1
Rattus norvegicus [15] = test: Lungs uptake after 1 day was determined in female Fischer rats after [125I]-labeled compound complexed with bovine serum albumin was injected intravenously; assay type: functional; in short: as §1
Rattus norvegicus [16] = test: Kidney uptake after 3 days was determined in female Fischer rats after [125I]-labeled compound complexed with bovine serum albumin was injected intravenously; assay type: functional; in short: as §1
Rattus norvegicus [17] = test: Kidney uptake after 4 hr was determined in female Fischer rats after [125I]-labeled compound complexed with bovine serum albumin was injected intravenously; assay type: functional; in short: as §1
Rattus norvegicus [18] = test: Thyroid uptake after 4 hr was determined in female Fischer rats after [125I]-labeled compound complexed with bovine serum albumin was injected intravenously; assay type: functional
In short: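 Female Fischer 344 rats with free access to food and water. The 125I-labelled fatty acid (~3.8–4.8 μCi; sp act. ~125–240 mCi/mmol) was complexed with 6% bovine serum albumin (10% final ethanol), filtered, and 0.5 mL was injected via a lateral tail vein under ether anaesthesia. Four rats per time point. Values are mean % injected dose/g, calculated against injectate standards. Thyroid weight was taken as 7.5 mg/100 g body weight.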

Rattus norvegicus [19] = test: Kidney uptake after 1 day was determined in female Fischer rats after [125I]-labeled compound complexed with bovine serum albumin was injected intravenously; assay type: functional; in short: as §1
Rattus norvegicus [20] = test: Liver uptake after 30 min was determined in female Fischer rats after [125I]-labeled compound complexed with bovine serum albumin was injected intravenously; assay type: functional; in short: as §1
Rattus norvegicus [21] = test: Kidney uptake after 5 min was determined in female Fischer rats after [125I]-labeled compound complexed with bovine serum albumin was injected intravenously; assay type: functional; in short: as §1
Rattus norvegicus [22] = test: Kidneys uptake after 30 min was determined in female Fischer rats after [125I]-labeled compound complexed with bovine serum albumin was injected intravenously; assay type: functional; in short: as §1
Rattus norvegicus [23] = test: Kidneys uptake after 3 days was determined in female Fischer rats after [125I]-labeled compound complexed with bovine serum albumin was injected intravenously; assay type: functional; in short: as §1
Rattus norvegicus [24] = test: Kidneys uptake after 5 min was determined in female Fischer rats after [125I]-labeled compound complexed with bovine serum albumin was injected intravenously; assay type: functional; in short: as §1
Rattus norvegicus [25] = test: Liver uptake after 3 days was determined in female Fischer rats after [125I]-labeled compound complexed with bovine serum albumin was injected intravenously; assay type: functional; in short: as §1
Rattus norvegicus [26] = test: Kidneys uptake after 4 hr was determined in female Fischer rats after [125I]-labeled compound complexed with bovine serum albumin was injected intravenously; assay type: functional; in short: as §1
Rattus norvegicus [27] = test: Kidneys uptake after 1 day was determined in female Fischer rats after [125I]-labeled compound complexed with bovine serum albumin was injected intravenously; assay type: functional; in short: as §1
Rattus norvegicus [28] = test: Heart uptake after 3 days was determined in female Fischer rats after [125I]-labeled compound complexed with bovine serum albumin was injected intravenously; assay type: functional; in short: as §1
Rattus norvegicus [29] = test: Kidneys uptake after 2 hr was determined in female Fischer rats after [125I]-labeled compound complexed with bovine serum albumin was injected intravenously; assay type: functional; in short: as §1
Rattus norvegicus [30] = test: Kidneys uptake after 60 min was determined in female Fischer rats after [125I]-labeled compound complexed with bovine serum albumin was injected intravenously; assay type: functional; in short: as §1
Rattus norvegicus [31] = test: Blood uptake after 3 days was determined in female Fischer rats after [125I]-labeled compound complexed with bovine serum albumin was injected intravenously; assay type: functional; in short: as §1

Structure (SMILES): O=C(O)CCCCCCC[Te]CCCCCCC/C=C/I
- Injected dose/g (Rattus norvegicus [1]): 1.52%
- Injected dose/g (Rattus norvegicus [2]): 1.43%
- Ratio [3]: 3.7
- Injected dose/g (Rattus norvegicus [4]): 1.64%
- Injected dose/g (Rattus norvegicus [5]): 0.45%
- Injected dose/g (Rattus norvegicus [6]): 4.83%
- Injected dose/g (Rattus norvegicus [7]): 1.38%
- Ratio [8]: 0.66
- Injected dose/g (Rattus norvegicus [9]): 0.28%
- Injected dose/g (Rattus norvegicus [10]): 1.27%
- Injected dose/g (Rattus norvegicus [11]): 0.21%
- Injected dose/g (Rattus norvegicus [12]): 0.64%
- Injected dose/g (Rattus norvegicus [13]): 4.87%
- Injected dose/g (Rattus norvegicus [14]): 0.34%
- Injected dose/g (Rattus norvegicus [15]): 0.55%
- Injected dose/g (Rattus norvegicus [16]): 0.22%
- Injected dose/g (Rattus norvegicus [17]): 1.19%
- Injected dose/g (Rattus norvegicus [18]): 66.9%
- Injected dose/g (Rattus norvegicus [19]): 0.59%
- Injected dose/g (Rattus norvegicus [20]): 5.69%
- Injected dose/g (Rattus norvegicus [21]): 1.58%

Structure (SMILES): O=C(O)CCCCCCCCC[Te]CCCCC/C=C/I
- Injected dose/g (Rattus norvegicus [22]): 1.85%
- Injected dose/g (Rattus norvegicus [2]): 2.02%
- Ratio [3]: 1.5
- Injected dose/g (Rattus norvegicus [4]): 0.52%
- Injected dose/g (Rattus norvegicus [5]): 0.66%
- Injected dose/g (Rattus norvegicus [23]): 0.21%
- Injected dose/g (Rattus norvegicus [6]): 3.09%
- Injected dose/g (Rattus norvegicus [24]): 2.22%
- Ratio [8]: 0.47
- Injected dose/g (Rattus norvegicus [25]): 0.19%
- Injected dose/g (Rattus norvegicus [26]): 1.42%
- Injected dose/g (Rattus norvegicus [13]): 5.15%
- Injected dose/g (Rattus norvegicus [14]): 0.32%
- Injected dose/g (Rattus norvegicus [15]): 0.76%
- Injected dose/g (Rattus norvegicus [27]): 0.62%
- Injected dose/g (Rattus norvegicus [28]): 0.34%
- Injected dose/g (Rattus norvegicus [18]): 72%
- Injected dose/g (Rattus norvegicus [29]): 1.51%
- Injected dose/g (Rattus norvegicus [30]): 1.92%
- Injected dose/g (Rattus norvegicus [31]): 0.34%
- Injected dose/g (Rattus norvegicus [20]): 6.49%

Source: ChEMBL document CHEMBL1122777, “Effect of tellurium position on the myocardial uptake of radioiodinated 18-iodotellura-17-octadecenoic acid analogues” (1984)
